Measured values from ChEMBL document CHEMBL3396987, “Discovery and structure-activity relationship studies of N6-benzoyladenine derivatives as novel BRD4 inhibitors” (Bioorg Med Chem, 2015).
The source made the active and inactive calls. No cut-off for these calls is given here.

What was measured:
[1] = target: T1, Bromodomain-containing protein 4 (Homo sapiens, UniProt O60885); assay: Inhibition of BRD4 bromodomain-1 (unknown origin) by europium based LANCE TR-FRET assay
[2] = target: T1, Bromodomain-containing protein 4; settings: at 100 µM
[3] = target: T1, Bromodomain-containing protein 4; assay: Inhibition of BRD4 bromodomain-1 (unknown origin) at 300 uM by europium based LANCE TR-FRET assay
Outline: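 Run with a commercial BRD4 bromodomain 1 TR-FRET assay kit, read out as europium-based LANCE time-resolved fluorescence resonance energy transfer.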

| SMILES | IC50 [1] | inhibition [2] | inhibition [3] |
| --- | --- | --- | --- |
| COc1ccc(C(=O)Nc2ncnc3[nH]cnc23)cc1 | 34.5 µM |  |  |
| C/C(=C\CNc1ncnc2[nH]cnc12)CO |  | inactive |  |
| COc1ccc(C(=O)Nc2ncnc3[nH]cnc23)c(OC)c1 |  | 40.8% | < 50% |
| O=C(Nc1cccc2ncccc12)c1ccccc1 |  | 16.4% | < 50% |
| c1ccc(CNc2ncnc3[nH]cnc23)cc1 |  | inactive |  |
| O=C(Nc1cccc2[nH]cnc12)c1ccccc1 |  | 4.8% | < 50% |
| O=C(Nc1ncnc2[nH]cnc12)c1ccc(Br)cc1 |  | 36.7% | < 50% |
| O=C(Nc1cccc2c1ncn2C(=O)c1ccccc1)c1ccccc1 |  | 7.2% | < 50% |
| COc1cccc(C(=O)Nc2ncnc3[nH]cnc23)c1 | 63 µM |  |  |
| O=C(Nc1ncnc2nc[nH]c12)c1ccccc1 | 34.2 µM |  |  |
| Cn1cnc2c(NC(=O)c3ccccc3)ncnc21 |  | 3.7% | < 50% |
| Cc1ccccc1C(=O)Nc1ncnc2[nH]cnc12 |  | 40.4% | < 50% |
| COc1cccc(C(=O)Nc2ncnc3[nH]cnc23)c1OC | 78.6 µM |  |  |
| COc1cc(OC)c(C(=O)Nc2ncnc3[nH]cnc23)cc1OC | 0.427 µM |  |  |
| O=C1CCC(N2C(=O)c3ccccc3C2=O)C(=O)N1 (stereo unspecified) |  | inactive |  |
| O=C(Nc1ncnc2[nH]cnc12)c1cccc(Br)c1 |  | 44.5% | < 50% |
| O=C(Nc1ncnc2[nH]cnc12)c1ccccc1Br |  | 39% | < 50% |
| O=C(c1ccccc1)N(C(=O)c1ccccc1)c1ccncn1 |  | 11% | < 50% |
| O=C(Nc1ccncn1)c1ccccc1 |  | 5.8% | < 50% |
| COc1ccc(OC)c(C(=O)Nc2ncnc3[nH]cnc23)c1 | 7.2 µM |  |  |
| Cc1noc(C)c1N1C(=O)c2ccccc2C1=O |  | inactive |  |
| CN(C)c1ccccc1C(=O)Nc1ncnc2[nH]cnc12 | 5.6 µM |  |  |
| CCCOc1ccccc1C(=O)Nc1ncnc2[nH]cnc12 | 20 µM |  |  |
| Cc1n[nH]c(C)c1CN1C(=O)c2ccccc2C1=O |  | inactive |  |
| COc1ccccc1C(=O)Nc1ncnc2[nH]cnc12 | 16 µM |  |  |
| COc1cccc(OC)c1C(=O)Nc1ncnc2[nH]cnc12 |  | 11.5% | < 50% |
| COc1ccc(C(=O)Nc2ncnc3[nH]cnc23)cc1OC | 7.8 µM |  |  |
| CSc1ccccc1C(=O)Nc1ncnc2[nH]cnc12 | 29.7 µM |  |  |
| COc1cc(OC)cc(C(=O)Nc2ncnc3[nH]cnc23)c1 | 17.9 µM |  |  |
